Laboratory results as given in ChEMBL document CHEMBL4414577, “Discovery of Pyrrolo[2,3-b]pyridine (1,7-Dideazapurine) Nucleoside Analogues as Anti-Trypanosoma cruzi Agents” (J Med Chem, 2019).
pEC50: −log10 of the molar value. Activity calls are given as the source filed them. The calls are words filed in the database; no cut-off is given here.

Assays:
[1] = Cytotoxicity against human MRC5 SV2 cells assessed as reduction in cell viability incubated for 3 days by resazurin dye based assay; details: MRC-5 SV2, 72 h
[2] = tested on: Trypanosoma cruzi; test: Antitrypanosomal activity against Trypanosoma cruzi Tulahuen CL2 amastigotes infected in human MRC5 SV2 cells incubated for 7 days by chlorophenol red beta-D-galactopyranoside substrate based spectrophotometric assay; format: functional, organism-based; details: Tulahuen CL2, MRC-5 SV2, 168 h
Method in brief: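 Intracellular amastigotes of β-galactosidase-expressing Tulahuen strain grown in MRC-5 fibroblast host cells. EC50 in μM given as mean and SEM of two or three independent experiments; some values come from a single determination.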

[3] = Selectivity index, ratio for EC50 for human MRC5 SV2 cells to EC50 for Trypanosoma cruzi Tulahuen CL2 amastigotes infected in human MRC5 SV2 cells; format: toxicity, cell-based; details: read-out: Ratio EC50
[4] = tested on: Trypanosoma cruzi; test: Antitrypanosomal activity against bloodstream form of Trypanosoma cruzi Y trypomastigotes measured after 24 hrs by Neubauer chamber-based light microscopic analysis; format: functional, organism-based
[5] = tested on: L929; test: Cytotoxicity against mouse L929 cells assessed as reduction in cell viability; format: cell-based
[6] = Cytotoxicity against Swiss mouse primary cardiac cells assessed as reduction in cell viability incubated for 24 hrs by PrestoBlue dye based colorimetry
[7] = tested on: Trypanosoma cruzi; test: (§1) In vivo antitrypanosomal activity against Trypanosoma cruzi Y trypomastigotes infected in Swiss mouse assessed as reduction in parasitemia at 100 mg/kg, po administered once daily via gavage for 5 days starting from 5 days post-infection and measured 8 days post-infection by light microscopic method relative to control; format: functional; set-up: scale not given: the % may be the effect or the level left
Method in brief: (§2)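 Male Swiss Webster mice (18-20 g, 4-5 weeks) infected i.p. with 10⁴ Y-strain bloodstream trypomastigotes; six per group. Oral gavage from 5 dpi for 5 consecutive days: test compound at 25 mg/kg b.i.d. (2.0 mg/mL in 10% EtOH, 0.1 M citrate pH 3.02), benznidazole at 100 mg/kg s.i.d. Parasites counted in 5 μL tail blood to 30 dpi; mortality followed daily to 40 dpi.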

[8] = tested on: Trypanosoma cruzi; test: as §1, with “up to 30” for “8”; format: functional; set-up: scale not given: the % may be the effect or the level left; method in brief: as §2
[9] = tested on: Trypanosoma cruzi; test: In vivo antitrypanosomal activity against Trypanosoma cruzi Y trypomastigotes infected in Swiss mouse assessed as mouse survival at 100 mg/kg, po administered once daily via gavage for 5 days starting from 5 days post-infection and measured daily up to 40 days post-infection; format: functional, organism-based; method in brief: as §2
[10] = Toxicity in Swiss Webster mouse infected with Trypanosoma cruzi Y trypomastigotes assessed as body weight loss at 100 mg/kg, po administered once daily via gavage for 5 days starting from 5 days post-infection and measured daily up to 40 days post-infection; format: organism-based; details: in vivo
Method in brief: (§3)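 Male Swiss Webster mice were infected i.p. with 10⁴ Y-strain trypomastigotes and treated by oral gavage for 5 days from 5 dpi. Regimens were 25 mg/kg b.i.d. (10% EtOH/citrate vehicle) or benznidazole 100 mg/kg s.i.d. Body weight and visual clinical signs were monitored, with daily mortality checks up to 40 dpi. There were six mice per group.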

[11] = Toxicity in Swiss Webster mouse infected with Trypanosoma cruzi Y trypomastigotes assessed as appearance of clinical symptoms at 100 mg/kg, po administered once daily via gavage for 5 days starting from 5 days post-infection and measured daily up to 40 days post-infection; format: organism-based; details: in vivo; method in brief: as §3
[12] = tested on: Trypanosoma cruzi; test: (§4) In vivo antitrypanosomal activity against Trypanosoma cruzi Y trypomastigotes infected in Swiss mouse assessed as reduction in parasitemia at 100 mg/kg, po administered once daily for 5 days with 2 days interval for 3 cycles and measured 9 days post-infection by light microscopy; format: functional, organism-based
Method in brief: (§5)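 Male Swiss Webster mice infected i.p. with 10⁴ Y-strain bloodstream trypomastigotes; six per group. Oral gavage from 5 dpi for 15 days (three 5-day rounds, 2 days off): test compound 25 mg/kg b.i.d., benznidazole 100 mg/kg s.i.d. Parasites counted in 5 μL tail blood to 30 dpi; mortality followed to 53 dpi.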

[13] = tested on: Trypanosoma cruzi; test: as §4, with “up to 30” for “9”, “microscopy relative to control” for “microscopy”; format: functional, organism-based; method in brief: as §5
[14] = tested on: Trypanosoma cruzi; test: In vivo antitrypanosomal activity against Trypanosoma cruzi Y trypomastigotes infected in Swiss mouse assessed as mouse survival at 100 mg/kg, po administered once daily for 5 days with 2 days interval for 3 cycles and measured […]; format: functional, organism-based; method in brief: as §5
[15] = Toxicity in Swiss Webster mouse infected with Trypanosoma cruzi Y trypomastigotes assessed as body weight loss at 100 mg/kg, po administered once daily for 5 days with 2 days interval for 3 cycles; format: organism-based; details: in vivo
Method in brief: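 Y-strain-infected male Swiss Webster mice were dosed orally for 15 days (three rounds of 5 days, 2 drug-free days between) starting at 5 dpi. Regimens were 25 mg/kg b.i.d. or benznidazole 100 mg/kg s.i.d. Weight loss was recorded as a sign of toxicity, with mortality checked daily up to 53 dpi. There were six mice per group.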

[16] = tested on: Trypanosoma cruzi; test: Antitrypanosomal activity against Trypanosoma cruzi Y amastigotes infected in Swiss mouse primary cardiac cells incubated for 168 hrs with media replenishment for every 48 hrs followed by compound washout and measured after 168 hrs by light microscopic method; format: functional, organism-based
Method in brief: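 Cardiac cells plated 24 h, then infected 24 h at 37 °C with Y-strain bloodstream trypomastigotes (parasite:host 10:1) and washed. Serial dilutions (up to 5 µM) for 168 h at 37 °C, drug medium renewed every 48 h. PBS rinse, 168 h drug-free. Giemsa-stained; infected cells and parasites per cell scored in 200 cells. EC50 from infection-index inhibition; two experiments, duplicate.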

[17] = tested on: Trypanosoma cruzi; test: In vivo antitrypanosomal activity against Trypanosoma cruzi Y trypomastigotes infected in Swiss mouse assessed as reduction in parasitemia at 100 mg/kg, po administered once daily via gavage for 5 days starting from 5 days post-infection in presence of cyclophosphamide by light microscopic method; format: functional, organism-based
[18] = tested on: Trypanosoma cruzi; test: In vivo antitrypanosomal activity against Trypanosoma cruzi Y trypomastigotes infected in Swiss mouse assessed as reduction in parasitemia at 100 mg/kg, po administered once daily for 5 days with 2 days interval for 3 cycles in presence of cyclophosphamide by light microscopy; format: functional, organism-based

## OC[C@H]1O[C@@H](n2cc(I)c3cccnc32)[C@H](O)[C@@H]1O
[1]
  pEC50: 4.28
[2]
  pEC50: 5.76
[3]
  selectivity ratio: > 30
[4]
  pEC50: 4.44
[5]
  pEC50: < 3.70

## Nc1ccnc2c1c(C1CCCCC1)cn2[C@@H]1O[C@H](CO)[C@@H](O)[C@H]1O
[1]
  pEC50: < 4.19
[2]
  pEC50: < 4.19

## C[C@H]1O[C@@H](n2cc(I)c3c(N)ccnc32)[C@H](O)[C@@H]1O
[1]
  pEC50: < 4.19
[2]
  pEC50: < 4.19

## C#Cc1cn([C@@H]2O[C@H](CO)[C@@H](O)[C@H]2O)c2nccc(N)c12
[1]
  pEC50: 4.23
[2]
  pEC50: 7.10
[3]
  selectivity ratio: 730
[4]
  pEC50: 4.39
[5]
  pEC50: < 3.70

## Nc1ccnc2c1c(-c1ccccc1)cn2[C@@H]1O[C@H](CO)[C@@H](O)[C@H]1O
[1]
  pEC50: < 4.19
[2]
  pEC50: < 4.19

## Nc1ccnc2c1c(-c1ccc(Cl)cc1)cn2[C@@H]1O[C@H](CO)[C@@H](O)[C@H]1O
[1]
  pEC50: < 4.19
[2]
  pEC50: < 4.19

## Nc1ccnc2c1c(Cl)cn2[C@@H]1O[C@H](CO)[C@@H](O)[C@H]1O
[1]
  pEC50: < 4.19
[2]
  pEC50: 6.72
[3]
  selectivity ratio: > 337
[4]
  pEC50: < 4.30
[6]
  pEC50: < 3.40
[5]
  pEC50: < 3.70

## O=C(Cn1ccnc1[N+](=O)[O-])NCc1ccccc1 [BENZNIDAZOLE]
[2]
  pEC50: 5.63
[7]
  Activity: 100%
[8]
  Activity: 100%
[9]
  Activity: Active
[10]
  Activity: Non-Toxic
[11]
  Activity: Non-Toxic
[12]
  Activity: Active
[13]
  Activity: Active
[14]
  Activity: inactive
[15]
  Activity: Non-Toxic
[4]
  pEC50: 5.24
[6]
  pEC50: < 3.40
[5]
  pEC50: < 3.70
[16]
  pEC50: 5.57
[17]
  Activity: inactive
[18]
  Activity: inactive

## C=Cc1cn([C@@H]2O[C@H](CO)[C@@H](O)[C@H]2O)c2nccc(N)c12
[1]
  pEC50: < 4.19
[2]
  pEC50: 6.09
[3]
  selectivity ratio: > 79
[4]
  pEC50: < 4.30
[5]
  pEC50: < 3.70

## Nc1ccnc2c1c(F)cn2[C@@H]1O[C@H](CO)[C@@H](O)[C@H]1O
[1]
  pEC50: < 4.19
[2]
  pEC50: 5.06
[3]
  selectivity ratio: > 7.3

## N#Cc1cn([C@@H]2O[C@H](CO)[C@@H](O)[C@H]2O)c2nccc(N)c12
[1]
  pEC50: 4.73
[2]
  pEC50: 5.40
[3]
  selectivity ratio: 4.6

## Nc1ccnc2c1c(-c1ccccn1)cn2[C@@H]1O[C@H](CO)[C@@H](O)[C@H]1O
[1]
  pEC50: < 4.19
[2]
  pEC50: < 4.19

## Cc1ccnc2c1c(I)cn2[C@@H]1O[C@H](CO)[C@@H](O)[C@H]1O
[1]
  pEC50: 5.64
[2]
  pEC50: 5.10
[3]
  selectivity ratio: 0.29

## Nc1ccnc2[nH]cc(I)c12
[1]
  pEC50: < 4.19
[2]
  pEC50: < 4.19

## Nc1ccnc2c1c(I)cn2[C@H]1C[C@H](O)[C@@H](CO)O1
[1]
  pEC50: < 4.19
[2]
  pEC50: < 4.19

## Nc1ccnc2c1c(-c1cccs1)cn2[C@@H]1O[C@H](CO)[C@@H](O)[C@H]1O
[1]
  pEC50: < 4.19
[2]
  pEC50: 4.43
[3]
  selectivity ratio: > 1.7

## Nc1ccnc2c1c(C#Cc1ccccc1)cn2[C@@H]1O[C@H](CO)[C@@H](O)[C@H]1O
[1]
  pEC50: < 4.19
[2]
  pEC50: < 4.19

## Nc1ccnc2c1c(Br)cn2[C@@H]1O[C@H](CO)[C@@H](O)[C@H]1O
[1]
  pEC50: < 4.19
[2]
  pEC50: 6.70
[3]
  selectivity ratio: > 320

## Nc1ccnc2c1c(C1=CCCCC1)cn2[C@@H]1O[C@H](CO)[C@@H](O)[C@H]1O
[1]
  pEC50: < 4.19
[2]
  pEC50: < 4.19

## CCc1cn([C@@H]2O[C@H](CO)[C@@H](O)[C@H]2O)c2nccc(N)c12
[1]
  pEC50: < 4.19
[2]
  pEC50: < 4.19

## OC[C@H]1O[C@@H](n2cc(I)c3c(Cl)ccnc32)[C@H](O)[C@@H]1O
[1]
  pEC50: 5.66
[2]
  pEC50: 5.67
[3]
  selectivity ratio: 1

## Nc1ncnc2c1c(I)cn2[C@@H]1O[C@H](CO)[C@@H](O)[C@H]1O [IODOTUBERCIDIN]
[1]
  pEC50: 5.27
[2]
  pEC50: 6.10
[3]
  selectivity ratio: 6.7

## Nc1ccnc2c1ccn2[C@@H]1O[C@H](CO)[C@@H](O)[C@H]1O
[1]
  pEC50: 4.75
[2]
  pEC50: 5.64
[3]
  selectivity ratio: 7.9

## Nc1ccnc2c1c(I)cn2[C@@H]1O[C@H](CO)C[C@H]1O
[1]
  pEC50: < 4.19
[2]
  pEC50: < 4.19

## Cc1cn([C@@H]2O[C@H](CO)[C@@H](O)[C@H]2O)c2nccc(N)c12
[1]
  pEC50: 4.29
[2]
  pEC50: 5.94
[3]
  selectivity ratio: 45
[4]
  pEC50: < 4.30
[5]
  pEC50: < 3.70

## Nc1ccnc2c1c(/C=C/c1ccccc1)cn2[C@@H]1O[C@H](CO)[C@@H](O)[C@H]1O
[1]
  pEC50: < 4.19
[2]
  pEC50: < 4.19

## Nc1ccnc2c1c(C(F)(F)F)cn2[C@@H]1O[C@H](CO)[C@@H](O)[C@H]1O
[1]
  pEC50: 6.14
[2]
  pEC50: 5.81
[3]
  selectivity ratio: 0.47

## Nc1ccnc2c1c([N+](=O)[O-])cn2[C@@H]1O[C@H](CO)[C@@H](O)[C@H]1O
[1]
  pEC50: < 4.19
[2]
  pEC50: 4.32
[3]
  selectivity ratio: > 1.3
